pIC50: −log10 of the molar value.
How the values were obtained:
hERG (KCNH2) = hERG (KCNH2) (Homo sapiens, UniProt Q12809); experiment: Displacement of [35S]-MK0499 from human ERG expressed in HEK293 cell membranes at 10 uM after 2 hrs by liquid scintillation counting analysis relative to control; settings: membranes of HEK293 cells that express human ERG, probe [35S]-MK0499
Procedure, shortened: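 hERG binding assay measuring displacement of 35S-labelled MK-0499, a known hERG blocker.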

[1] = target: Sodium channel protein type 9 subunit alpha (Homo sapiens, UniProt Q15858); experiment: Inhibition of human NaV1.7 channel expressed in HEK293 cells by FRET assay; type: cell-based
Sodium channel protein type 9 subunit alpha, sequence (Q15858 whole entry): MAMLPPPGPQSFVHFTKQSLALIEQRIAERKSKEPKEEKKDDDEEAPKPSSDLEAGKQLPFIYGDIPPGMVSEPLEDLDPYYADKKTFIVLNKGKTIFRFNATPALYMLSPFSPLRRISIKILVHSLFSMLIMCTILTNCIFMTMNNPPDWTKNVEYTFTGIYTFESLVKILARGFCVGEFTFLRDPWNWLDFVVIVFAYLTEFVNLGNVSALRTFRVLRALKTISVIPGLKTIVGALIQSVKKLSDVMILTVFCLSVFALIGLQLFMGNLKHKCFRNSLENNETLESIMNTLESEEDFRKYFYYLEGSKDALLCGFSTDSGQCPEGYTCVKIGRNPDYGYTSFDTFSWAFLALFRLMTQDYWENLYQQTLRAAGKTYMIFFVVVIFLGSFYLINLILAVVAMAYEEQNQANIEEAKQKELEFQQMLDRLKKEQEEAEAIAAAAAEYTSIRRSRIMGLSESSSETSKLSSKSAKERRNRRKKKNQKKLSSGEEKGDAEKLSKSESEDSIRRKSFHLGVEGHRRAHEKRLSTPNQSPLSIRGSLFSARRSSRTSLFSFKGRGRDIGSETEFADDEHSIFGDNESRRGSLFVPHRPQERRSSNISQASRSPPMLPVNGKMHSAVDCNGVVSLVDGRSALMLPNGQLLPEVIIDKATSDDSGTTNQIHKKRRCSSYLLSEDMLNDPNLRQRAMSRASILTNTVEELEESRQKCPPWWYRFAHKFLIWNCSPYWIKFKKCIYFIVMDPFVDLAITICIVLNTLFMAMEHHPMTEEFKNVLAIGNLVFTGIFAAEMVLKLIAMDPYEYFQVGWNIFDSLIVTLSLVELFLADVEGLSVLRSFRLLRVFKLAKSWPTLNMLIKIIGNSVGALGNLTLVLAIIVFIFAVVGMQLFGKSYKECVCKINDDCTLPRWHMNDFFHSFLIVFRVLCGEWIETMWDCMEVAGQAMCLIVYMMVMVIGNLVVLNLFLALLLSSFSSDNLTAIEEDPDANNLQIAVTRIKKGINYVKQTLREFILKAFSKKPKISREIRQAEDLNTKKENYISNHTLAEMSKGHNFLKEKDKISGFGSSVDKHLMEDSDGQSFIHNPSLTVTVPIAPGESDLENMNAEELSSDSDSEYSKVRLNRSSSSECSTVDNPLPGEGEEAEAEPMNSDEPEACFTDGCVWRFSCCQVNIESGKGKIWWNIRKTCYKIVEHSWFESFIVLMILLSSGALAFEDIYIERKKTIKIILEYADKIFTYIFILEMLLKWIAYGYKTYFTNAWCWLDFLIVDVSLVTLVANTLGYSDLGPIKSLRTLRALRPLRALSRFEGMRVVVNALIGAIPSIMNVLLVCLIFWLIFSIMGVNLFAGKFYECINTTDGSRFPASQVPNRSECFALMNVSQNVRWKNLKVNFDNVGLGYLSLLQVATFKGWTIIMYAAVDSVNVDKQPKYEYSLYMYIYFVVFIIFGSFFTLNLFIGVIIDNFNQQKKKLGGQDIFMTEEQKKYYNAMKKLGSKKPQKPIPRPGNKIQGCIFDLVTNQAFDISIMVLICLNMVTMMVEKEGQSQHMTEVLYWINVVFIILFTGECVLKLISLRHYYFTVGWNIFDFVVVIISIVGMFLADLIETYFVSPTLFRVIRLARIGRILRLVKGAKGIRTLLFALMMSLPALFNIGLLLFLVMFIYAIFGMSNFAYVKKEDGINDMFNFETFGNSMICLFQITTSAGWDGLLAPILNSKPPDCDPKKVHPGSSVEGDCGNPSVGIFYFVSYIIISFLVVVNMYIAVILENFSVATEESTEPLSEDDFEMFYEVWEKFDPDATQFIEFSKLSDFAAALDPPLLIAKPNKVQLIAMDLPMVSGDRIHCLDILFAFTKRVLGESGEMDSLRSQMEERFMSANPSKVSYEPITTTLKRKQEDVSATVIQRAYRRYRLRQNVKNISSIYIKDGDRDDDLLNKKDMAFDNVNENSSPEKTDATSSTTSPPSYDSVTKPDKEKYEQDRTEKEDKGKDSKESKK
Procedure, shortened: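 HEK293 cells stably expressing human Nav1.7. Channel block was read in a functional membrane-potential assay based on FRET between two membrane-associated dyes; IC50 determined.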

[2] = Plasma clearance in Sprague-Dawley rat at 3 mg/kg, po and 1 mg/kg, iv; type: ADME, organism-based
Procedure, shortened: (§1)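 Fasted male Sprague–Dawley rats (n = 3 per route) were dosed with 1.5 mg/mL solutions in PEG300/water or DMSO/PEG300/water, either 1.0 mg/kg iv via femoral-vein cannula or 3.0 mg/kg by oral gavage. Blood was sampled at 5 min (iv only), 15 and 30 min, and 1, 2, 4, 6 and 8 h. Plasma levels were measured by LC–MS/MS after acetonitrile protein precipitation.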

Rattus norvegicus [3] = experiment: Dose normalized AUC in Sprague-Dawley rat at 3 mg/kg, po; type: ADME, organism-based; design: dose 3 mg/kg, route oral; settings: in vivo; procedure, shortened: as §1
[4] = Half life in Sprague-Dawley rat at 3 mg/kg, po and 1 mg/kg, iv; type: ADME, organism-based; settings: in vivo; procedure, shortened: as §1
[5] = Oral bioavailability in Sprague-Dawley rat at 3 mg/kg; type: ADME, organism-based; settings: in vivo; procedure, shortened: as §1
Rattus norvegicus [6] = experiment: Neurotoxicity in rat assessed as reduction in latency time at => 30 mg/kg, po after 2 hrs by rotarod test relative to vehicle-treated control; type: toxicity, organism-based; design: dose 30 mg/kg, route oral; scale not given: the % may be the effect or the level left; settings: in vivo
Procedure, shortened: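 Rats trained on rotarod 3 min at 10 rpm; single oral dose of test compound or vehicle (30 or 100 mg/kg); tested at 2 and 4 h post-dose with speed at 10 rpm for 60 s then accelerated to 60 rpm; time to fall after start of acceleration recorded. Significant impairment defined as >20% reduction in latency time.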

Rattus norvegicus [7] = experiment: Analgesic activity in po dosed rat spinal nerve ligation neuropathic pain model assessed as reversal of allodynia measured at 2 to 4 hrs; type: functional
Procedure, shortened: (§2)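 Rat spinal nerve ligation model. Seven days after surgery, rats received a single oral dose (3, 10 or 30 mg/kg) of test agent or vehicle. Tactile allodynia was scored at 2, 4, 8 and 24 h post-dose with calibrated von Frey filaments using an up-down paradigm. Threshold is the force giving a 50% withdrawal rate. %MPE = (post-compound − post-SNL)/(pre-SNL − post-SNL) × 100, where 100% is full reversal.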

Rattus norvegicus [8] = experiment: Analgesic activity in rat spinal nerve ligation neuropathic pain model assessed as reversal of allodynia at 30 mg/kg, po measured at 2 hrs relative to control; type: functional; procedure, shortened: as §2

hERG (KCNH2), sequence (Q12809 whole entry): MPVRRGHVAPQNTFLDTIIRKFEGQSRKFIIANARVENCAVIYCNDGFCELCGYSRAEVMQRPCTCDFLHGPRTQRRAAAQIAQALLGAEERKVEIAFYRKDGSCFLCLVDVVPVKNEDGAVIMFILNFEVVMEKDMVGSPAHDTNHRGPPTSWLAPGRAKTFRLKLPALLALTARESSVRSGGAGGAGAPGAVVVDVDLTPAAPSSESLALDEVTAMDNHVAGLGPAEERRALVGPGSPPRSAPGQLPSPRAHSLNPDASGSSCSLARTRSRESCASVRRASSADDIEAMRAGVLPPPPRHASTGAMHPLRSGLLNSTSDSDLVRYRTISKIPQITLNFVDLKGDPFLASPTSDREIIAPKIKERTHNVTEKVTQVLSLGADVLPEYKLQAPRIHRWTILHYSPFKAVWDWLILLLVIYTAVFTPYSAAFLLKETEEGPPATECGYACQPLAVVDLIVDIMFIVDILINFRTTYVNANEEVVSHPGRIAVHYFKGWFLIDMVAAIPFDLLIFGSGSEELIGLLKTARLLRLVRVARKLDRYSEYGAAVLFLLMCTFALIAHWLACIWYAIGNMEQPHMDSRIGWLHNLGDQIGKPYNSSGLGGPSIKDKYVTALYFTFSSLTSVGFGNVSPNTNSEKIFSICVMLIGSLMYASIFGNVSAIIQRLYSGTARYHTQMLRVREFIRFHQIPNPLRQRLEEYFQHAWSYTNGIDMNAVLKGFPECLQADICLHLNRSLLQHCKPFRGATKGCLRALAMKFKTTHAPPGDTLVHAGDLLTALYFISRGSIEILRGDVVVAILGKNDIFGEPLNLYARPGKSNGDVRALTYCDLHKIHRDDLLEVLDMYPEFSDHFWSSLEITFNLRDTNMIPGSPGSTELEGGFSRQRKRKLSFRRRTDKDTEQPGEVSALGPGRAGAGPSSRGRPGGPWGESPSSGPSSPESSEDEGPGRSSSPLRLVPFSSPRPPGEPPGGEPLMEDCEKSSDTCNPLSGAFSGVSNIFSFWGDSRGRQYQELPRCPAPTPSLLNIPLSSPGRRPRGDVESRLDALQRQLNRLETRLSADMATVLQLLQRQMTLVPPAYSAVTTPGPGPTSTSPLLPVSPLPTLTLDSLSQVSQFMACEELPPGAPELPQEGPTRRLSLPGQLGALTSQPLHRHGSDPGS

O=C(N[C@H](Cc1ccccc1F)C(=O)N[C@@H]1CCc2c(F)c(F)cc(F)c2N(C2CC2)C1=O)c1ccc(F)cc1C(F)(F)F
inhibition at 2 h, 10 µM (hERG (KCNH2)): 31%
pIC50 [1]: 7.07

CC1CC1N1C(=O)[C@H](NC(=O)[C@@H](Cc2ccccc2F)NC(=O)C2CC2C(F)(F)F)CCc2c(F)c(F)cc(F)c21 (stereo partly drawn)
inhibition at 2 h, 10 µM (hERG (KCNH2)): 54%
pIC50 [1]: 7.00

CC(C)N1C(=O)[C@H](NC(=O)[C@@H](Cc2ccccc2OC(F)(F)F)NC(=O)OC(C)(C)C)CCc2cc(C(F)(F)F)ccc21
inhibition at 2 h, 10 µM (hERG (KCNH2)): 7%
clearance [2]: 39 mL/min/kg
AUC/dose (Rattus norvegicus [3]): 0.41 µM·h/mg/kg
pIC50 [1]: 6.74
half-life [4]: 1.9 h
bioavailability [5]: 59%

CC(C)N1C(=O)[C@H](NC(=O)[C@@H](Cc2ccccc2OC(F)(F)F)NC(=O)OC(C)(C)C)CCc2cccc(F)c21
inhibition at 2 h, 10 µM (hERG (KCNH2)): 24%
clearance [2]: 21 mL/min/kg
AUC/dose (Rattus norvegicus [3]): 0.39 µM·h/mg/kg
pIC50 [1]: 7.15
half-life [4]: 2.7 h
bioavailability [5]: 27%

CC(C)N1C(=O)[C@H](NC(=O)[C@@H](Cc2ccccc2OC(F)(F)F)NC(=O)OC(C)(C)C)CCc2ccc(C(F)(F)F)cc21
inhibition at 2 h, 10 µM (hERG (KCNH2)): 19%
clearance [2]: 26 mL/min/kg
AUC/dose (Rattus norvegicus [3]): 0.22 µM·h/mg/kg
pIC50 [1]: 6.31
half-life [4]: 1.3 h
bioavailability [5]: 21%

CC(C)N1C(=O)[C@H](NC(=O)[C@@H](Cc2ccccc2F)NC(=O)c2ccc(F)cc2C(F)(F)F)CCc2cc(Cl)ccc21
AUC/dose (Rattus norvegicus [3]): 0.58 µM·h/mg/kg

CC(C)N1C(=O)[C@H](NC(=O)[C@@H](Cc2ccccc2F)NC(=O)c2ccccc2C(F)(F)F)CCc2c(F)c(F)cc(F)c21
inhibition at 2 h, 10 µM (hERG (KCNH2)): 10%
pIC50 [1]: 6.64

CC(C)N1C(=O)[C@H](NC(=O)[C@@H](Cc2ccccc2F)NC(=O)c2ccc(F)cc2C(F)(F)F)CCc2cc(C(F)(F)F)ccc21
inhibition at 2 h, 10 µM (hERG (KCNH2)): 10%
clearance [2]: 33 mL/min/kg
AUC/dose (Rattus norvegicus [3]): 0.6 µM·h/mg/kg
pIC50 [1]: 6.44
half-life [4]: 2.5 h
bioavailability [5]: 75%

CC(C)N1C(=O)[C@H](NC(=O)[C@@H](Cc2ccccc2F)NC(=O)c2ccccn2)CCc2c(F)c(F)cc(F)c21
inhibition at 2 h, 10 µM (hERG (KCNH2)): 22%
pIC50 [1]: 6.35

CC(C)N1C(=O)[C@H](NC(=O)[C@@H](Cc2ccccc2OC(F)(F)F)NC(=O)OC(C)(C)C)CCc2cc(F)cc(F)c21
inhibition at 2 h, 10 µM (hERG (KCNH2)): 21%
clearance [2]: 17 mL/min/kg
AUC/dose (Rattus norvegicus [3]): 0.54 µM·h/mg/kg
pIC50 [1]: 7.24
half-life [4]: 2.7 h
bioavailability [5]: 30%

CC(C)N1C(=O)[C@H](NC(=O)[C@@H](Cc2ccccc2OC(F)(F)F)NC(=O)OC(C)(C)C)CCc2cc(F)ccc21
inhibition at 2 h, 10 µM (hERG (KCNH2)): 24%
clearance [2]: 16 mL/min/kg
AUC/dose (Rattus norvegicus [3]): 0.66 µM·h/mg/kg
pIC50 [1]: 7.47
half-life [4]: 2.3 h
bioavailability [5]: 35%

CC(C)N1C(=O)[C@H](NC(=O)[C@@H](Cc2ccccc2F)NC(=O)c2ccc(F)cc2C(F)(F)F)CCc2cc(Cl)cc(F)c21
inhibition at 2 h, 10 µM (hERG (KCNH2)): 17%
clearance [2]: 21 mL/min/kg
AUC/dose (Rattus norvegicus [3]): 0.93 µM·h/mg/kg
pIC50 [1]: 6.59
half-life [4]: 1.9 h
bioavailability [5]: 74%

CC(C)N1C(=O)[C@H](NC(=O)[C@@H](Cc2ccccc2OC(F)(F)F)NC(=O)OC(C)(C)C)CCc2cc(Cl)ccc21
AUC/dose (Rattus norvegicus [3]): 0.71 µM·h/mg/kg

CC1CC1C(=O)N[C@H](Cc1ccccc1F)C(=O)N[C@@H]1CCc2c(F)c(F)cc(F)c2N(C(C)C)C1=O (stereo partly drawn)
inhibition at 2 h, 10 µM (hERG (KCNH2)): 0%
clearance [2]: 35 mL/min/kg
AUC/dose (Rattus norvegicus [3]): 0.44 µM·h/mg/kg
pIC50 [1]: 6.99
half-life [4]: 0.8 h
bioavailability [5]: 47%

CC(C)N1C(=O)[C@H](NC(=O)[C@@H](Cc2ccccc2F)NC(=O)c2ccc(F)cc2C(F)(F)F)CCc2cc(F)cc(F)c21
inhibition at 2 h, 10 µM (hERG (KCNH2)): 34%
clearance [2]: 21 mL/min/kg
AUC/dose (Rattus norvegicus [3]): 0.42 µM·h/mg/kg
pIC50 [1]: 6.58
half-life [4]: 1.9 h
bioavailability [5]: 31%

NCC1(CC(=O)O)CCCCC1 [GABAPENTIN]
Activity (Rattus norvegicus [6]): > 20%
ED50 (Rattus norvegicus [7]): 50 mg/kg
Activity (Rattus norvegicus [8]): 36%

CC(C)N1C(=O)[C@H](NC(=O)[C@@H](Cc2ccccc2OC(F)(F)F)NC(=O)OC(C)(C)C)CCc2c(F)c(F)cc(F)c21
inhibition at 2 h, 10 µM (hERG (KCNH2)): 24%
pIC50 [1]: 7.17

CC(C)N1C(=O)[C@H](NC(=O)[C@@H](Cc2ccccc2F)NC(=O)c2ccc(F)cc2C(F)(F)F)CCc2c(F)c(F)cc(F)c21
inhibition at 2 h, 10 µM (hERG (KCNH2)): 20%
clearance [2]: 19 mL/min/kg
AUC/dose (Rattus norvegicus [3]): 1 µM·h/mg/kg
pIC50 [1]: 6.99
half-life [4]: 5.6 h
bioavailability [5]: 68%

CC(C)N1C(=O)[C@H](NC(=O)[C@@H](Cc2ccccc2F)NC(=O)c2ccc(F)cc2C(F)(F)F)CCc2cc(F)ccc21
inhibition at 2 h, 10 µM (hERG (KCNH2)): 36%
clearance [2]: 36 mL/min/kg
AUC/dose (Rattus norvegicus [3]): 0.45 µM·h/mg/kg
pIC50 [1]: 6.60
half-life [4]: 1.7 h
bioavailability [5]: 56%

CC(C)N1C(=O)[C@H](NC(=O)[C@@H](Cc2ccccc2OC(F)(F)F)NC(=O)OC(C)(C)C)CCc2ccc(F)cc21
inhibition at 2 h, 10 µM (hERG (KCNH2)): 26%
clearance [2]: 29 mL/min/kg
AUC/dose (Rattus norvegicus [3]): 0.2 µM·h/mg/kg
pIC50 [1]: 7.74
half-life [4]: 2.5 h
bioavailability [5]: 20%

CC(C)N1C(=O)[C@H](NC(=O)[C@@H](Cc2ccccc2OC(F)(F)F)NC(=O)OC(C)(C)C)CCc2ccccc21
AUC/dose (Rattus norvegicus [3]): 0.31 µM·h/mg/kg

CC1CC1N1C(=O)[C@H](NC(=O)[C@@H](Cc2ccccc2F)NC(=O)c2ccc(F)cc2C(F)(F)F)CCc2c(F)c(F)cc(F)c21 (stereo partly drawn)
inhibition at 2 h, 10 µM (hERG (KCNH2)): 44%
pIC50 [1]: 6.88

Cc1cccc(C)c1OCC(C)N (stereo not drawn) [MEXILETINE]
ED50 (Rattus norvegicus [7]): 45 mg/kg
Activity (Rattus norvegicus [8]): 42%

CC(C)N1C(=O)[C@H](NC(=O)[C@@H](Cc2ccccc2F)NC(=O)C2CC2C(F)(F)F)CCc2c(F)c(F)cc(F)c21 (stereo partly drawn)
inhibition at 2 h, 10 µM (hERG (KCNH2)): 2%
clearance [2]: 23 mL/min/kg
AUC/dose (Rattus norvegicus [3]): 0.79 µM·h/mg/kg
pIC50 [1]: 6.86
half-life [4]: 2.2 h
bioavailability [5]: 62%

From ChEMBL document CHEMBL2390921, “A novel benzazepinone sodium channel blocker with oral efficacy in a rat model of neuropathic pain” (Bioorg Med Chem Lett, 2013)
